Source: ChEMBL document CHEMBL1155224, “Discovery of new inhibitors of resistant Streptococcus pneumoniae penicillin binding protein (PBP) 2x by structure-based virtual screening” (J Med Chem, 2009)
Substitutions are numbered along the chain they refer to. Values after ≈ are worked out from the molar mass of the structure shown. Active and inactive are the calls of the source. The rule behind the calls is not given here.

Legend:
[1] = molecular target: T1, Penicillin-binding protein 2X (Streptococcus pneumoniae R6, UniProt P59676); assay: (§1) Inhibition of penicillin-sensitive Streptococcus pneumoniae R6 PBP2X preincubated for 1 hr before addition of substrate (R)-[2-(benzoylamino)propionylsulfanyl]acetic acid
T1 sequence (P59676 whole entry): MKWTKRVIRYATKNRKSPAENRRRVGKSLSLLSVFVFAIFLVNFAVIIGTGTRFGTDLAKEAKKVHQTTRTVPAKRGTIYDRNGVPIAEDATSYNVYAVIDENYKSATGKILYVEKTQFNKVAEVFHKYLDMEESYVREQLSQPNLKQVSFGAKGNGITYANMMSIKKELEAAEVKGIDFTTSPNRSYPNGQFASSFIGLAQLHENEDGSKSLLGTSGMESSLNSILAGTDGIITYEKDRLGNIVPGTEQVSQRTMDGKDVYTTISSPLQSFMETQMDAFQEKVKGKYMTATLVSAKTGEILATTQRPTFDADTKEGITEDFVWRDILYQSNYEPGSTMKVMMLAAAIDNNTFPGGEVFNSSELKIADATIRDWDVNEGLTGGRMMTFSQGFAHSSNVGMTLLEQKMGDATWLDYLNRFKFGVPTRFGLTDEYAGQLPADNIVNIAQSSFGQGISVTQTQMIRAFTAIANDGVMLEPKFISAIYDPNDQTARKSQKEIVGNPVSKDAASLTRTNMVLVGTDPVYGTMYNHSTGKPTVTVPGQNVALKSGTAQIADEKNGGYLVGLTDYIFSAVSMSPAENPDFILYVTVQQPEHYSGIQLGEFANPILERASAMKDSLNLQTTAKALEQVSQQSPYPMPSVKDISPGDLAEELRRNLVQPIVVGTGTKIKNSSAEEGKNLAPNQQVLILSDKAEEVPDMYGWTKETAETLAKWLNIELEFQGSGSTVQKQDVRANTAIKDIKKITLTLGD
In short: (§2)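 Compounds taken from 100 mM DMF stocks (1% DMF final) and preincubated with 0.09 μM R6-PBP2x in 10 mM sodium phosphate pH 7.0 with 0.01 mg/mL BSA, 60 min, 25 °C. Spontaneous hydrolysis without enzyme measured. Triplicates. IC50 fitted from residual activity versus decreasing inhibitor concentration, with 0.01% Triton X-100.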

[2] = molecular target: Penicillin-binding protein 2x (Streptococcus pneumoniae serotype 4 (strain ATCC BAA-334 / TIGR4), UniProt P14677); assay: (§3) Inhibition of penicillin-resistant Streptococcus pneumoniae 5204 PBP2X preincubated for 4 hrs before addition of substrate (R)-[2-(benzoylamino)propionylsulfanyl]acetic acid
Chain of Penicillin-binding protein 2x (P14677 whole entry, looked up): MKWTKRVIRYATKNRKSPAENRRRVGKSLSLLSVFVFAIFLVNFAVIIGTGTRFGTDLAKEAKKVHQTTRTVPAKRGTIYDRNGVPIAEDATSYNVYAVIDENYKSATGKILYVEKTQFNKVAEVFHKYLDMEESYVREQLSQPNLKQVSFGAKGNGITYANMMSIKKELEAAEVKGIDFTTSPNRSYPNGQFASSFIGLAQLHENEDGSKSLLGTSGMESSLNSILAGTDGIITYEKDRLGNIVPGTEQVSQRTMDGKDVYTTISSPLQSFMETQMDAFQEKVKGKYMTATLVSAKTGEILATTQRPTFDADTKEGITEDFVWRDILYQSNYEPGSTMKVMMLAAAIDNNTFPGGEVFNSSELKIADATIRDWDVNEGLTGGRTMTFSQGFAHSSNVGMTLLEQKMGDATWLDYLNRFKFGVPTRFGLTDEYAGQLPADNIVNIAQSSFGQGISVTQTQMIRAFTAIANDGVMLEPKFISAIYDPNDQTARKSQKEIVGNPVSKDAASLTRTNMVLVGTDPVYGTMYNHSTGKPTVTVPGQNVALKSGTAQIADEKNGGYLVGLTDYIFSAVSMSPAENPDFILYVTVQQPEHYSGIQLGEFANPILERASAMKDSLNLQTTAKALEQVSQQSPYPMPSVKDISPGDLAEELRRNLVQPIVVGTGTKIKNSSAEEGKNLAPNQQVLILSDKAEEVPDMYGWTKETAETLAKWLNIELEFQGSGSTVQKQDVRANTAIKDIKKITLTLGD
In short: (§4)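 0.6 μM 5204-PBP2x preincubated 4 h at 25 °C with inhibitor in 10 mM sodium phosphate pH 7.0, 70 mM D-alanine, 0.01 mg/mL BSA, 1% DMF, 0.01% Triton X-100. Assays were run in triplicate, and IC50 was fitted from residual activity versus decreasing inhibitor concentrations.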

[3] = molecular target: T2, Penicillin-binding protein 2x (Streptococcus pneumoniae serotype 4 (strain ATCC BAA-334 / TIGR4)) (UniProt P14677); assay: Inhibition of penicillin-resistant Streptococcus pneumoniae 5204 PBP2X; in short: as §4
T2 sequence (whole entry): T1 sequence (P59676 whole entry) with M385T

[4] = molecular target: T2, Penicillin-binding protein 2x (Streptococcus pneumoniae serotype 4 (strain ATCC BAA-334 / TIGR4)); assay: Inhibition of penicillin-resistant Streptococcus pneumoniae 5204 PBP2X assessed as residual activity at 100 uM preincubated for 1 hr before addition of substrate (R)-[2-(benzoylamino)propionylsulfanyl]acetic acid
[5] = Inhibition of Streptococcus pneumoniae PBP1B after 60 mins by SDS-PAGE
In short: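 Test compounds incubated with 0.7 μM PBP1b in 10 mM sodium phosphate pH 7.0 for 60 min at 30 °C. Remaining active enzyme counter-labeled with 10 μM fluorescein-labeled ampicillin for 20 min. Reaction stopped, proteins separated by SDS-PAGE and read by fluorescence imaging with background subtracted.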

[6] = tested on: Streptococcus pneumoniae; assay: Antibacterial activity against penicillin-resistant Streptococcus pneumoniae 5259; type: functional
[7] = molecular target: T3, Penicillin-binding protein 2X (Streptococcus pneumoniae R6) (UniProt P59676); assay: as §1; in short: as §2
T3 sequence (whole entry): T1 sequence (P59676 whole entry)

[8] = tested on: Streptococcus pneumoniae; assay: Antibacterial activity against penicillin-resistant Streptococcus pneumoniae SP328; type: functional
[9] = molecular target: T2, Penicillin-binding protein 2x (Streptococcus pneumoniae serotype 4 (strain ATCC BAA-334 / TIGR4)); assay: as §3; in short: as §4
[10] = molecular target: T2, Penicillin-binding protein 2x (Streptococcus pneumoniae serotype 4 (strain ATCC BAA-334 / TIGR4)); assay: Inhibition of penicillin-resistant Streptococcus pneumoniae 5204 PBP2X assessed as residual activity at 200 uM preincubated for 1 hr before addition of substrate (R)-[2-(benzoylamino)propionylsulfanyl]acetic acid

SMILES | IC50 [1] [µM] | IC50 [2] [µM] | Activity [3] | Activity [4] [%] | IC50 ([5]; read-out: IC50) [µM] | MIC [6] [µg/mL] | Activity [7] | MIC [8] [µg/mL] | Activity [9] | Activity [10] [%] | IC50 [5]
O=C(Nc1cccc(C(F)(F)F)c1)Nc1c(Oc2ccc(Cl)c(Cl)c2)ccc(Cl)c1S(=O)(=O)O | 255 | 72 | Active | 50 | 88 |  |  |  |  |  | 
CC1(C)S[C@@H]2[C@H](NC(=O)Cc3ccccc3)C(=O)N2[C@H]1C(=O)O [PENICILLIN G] |  |  |  |  |  | 0.19 (≈ 0.568 µM) | Active | 4 (≈ 12 µM) | Active |  | 
Cc1ccc(Nc2nnc(CSc3ccc(Cl)cc3)s2)c(S(=O)(=O)O)c1 | > 1000 | 219 | Active |  |  |  |  |  |  | 54 | Not Active
